Measurements published in ChEMBL document CHEMBL1140030, “Spin trapping experiments with different carbamoyl-substituted EMPO derivatives” (Bioorg Med Chem, 2008).

Assays:
[1] = Partition coefficient, P in n-octanol/phosphate buffer at pH 7.0
[2] = Antioxidant spin trapping activity assessed as carbon centered radical adduct formation from methanol; assay type: physicochemical
How it was run: (§1)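 Fenton-type generation of alcohol-derived carbon radicals: spin trap (40 mM, init. conc.), FeSO4 (1 mM), EDTA (2 mM), H2O2 (0.2%) in methanol or ethanol/water; stopped after 10 s by 1:1 dilution with 300 mM phosphate buffer pH 7.4 containing 20 mM DTPA; ESR: sweep 80 G, modulation 0.21 G, 20 mW, gain 4×10^4, 57 G/min.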

[3] = Antioxidant spin trapping activity assessed as carbon centered radical adduct formation from ethanol; assay type: physicochemical
How it was run: as §1

[4] = Antioxidant spin trapping activity assessed as carbon centered radical adduct formation from formate; assay type: physicochemical
How it was run: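 CO2 anion radical adducts: spin trap (40 mM, init. conc.) with FeSO4 (1 mM), EDTA (2 mM), H2O2 (0.2%) in aqueous sodium formate (200 mM); reaction stopped after 10 s by 1:1 dilution into 300 mM phosphate buffer pH 7.4 with 20 mM DTPA, then ESR spectrum recorded (sweep width 80 G).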

[5] = Antioxidant spin trapping activity assessed as hydroxyl radical adducts formation by Fenton system; assay type: physicochemical
How it was run: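 Hydroxyl adducts: spin trap (40 mM, initial) with Fenton mix of FeSO4 (1 mM), EDTA (2 mM), H2O2 (0.2%); after 10 s diluted 1:1 with 300 mM phosphate buffer pH 7.4 containing 20 mM DTPA; ESR at sweep 80 G, modulation 0.21 G, microwave 20 mW, time constant 0.08 s, gain 2×10^4, 57 G/min.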

[6] = Antioxidant spin trapping activity assessed as alkoxyl radical adducts formation from ethanol; assay type: physicochemical
How it was run: (§2)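 Alkoxyl adducts by nucleophilic addition: spin trap (1 M, init. conc., in methanol or ethanol) incubated 10 s with FeCl3 (2 mM in the alcohol), then stopped by 1:20 dilution with phosphate buffer (0.3 M, pH 7.4, 20 mM DTPA); ESR recorded at 9.7 GHz, sweep width 80 G.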

[7] = Antioxidant spin trapping activity assessed as alkoxyl radical adducts formation from methanol; assay type: physicochemical
How it was run: as §2

| SMILES | P [1] | Activity [2] | Activity [3] | Activity [4] | Activity [5] | Activity [6] | Activity [7] |
| --- | --- | --- | --- | --- | --- | --- | --- |
| CCOC(=O)C1(C)CCC=[N+]1[O-] (stereo unspecified) | 0.15 |  |  |  |  |  |  |
| CC1(C(N)=O)CCC=[N+]1[O-] (stereo unspecified) | 0.016 |  |  |  |  |  |  |
| CCCC1(C(N)=O)CCC=[N+]1[O-] (stereo unspecified) | 0.211 | Active | Active | Active | Active | Active |  |
| CCC1(C(N)=O)CCC=[N+]1[O-] (stereo unspecified) | 0.056 |  |  | Active | Active |  |  |
| CCCCCC1(C(N)=O)CCC=[N+]1[O-] (stereo unspecified) | 2.72 | Active | Active | Active | Active | Active | Active |
| CCCCC1(C(N)=O)CCC=[N+]1[O-] (stereo unspecified) | 0.668 |  |  | Active | Active |  |  |
